Shown are actives, neighbours in structure and some others; about 4.6% of the full set was active somewhere.
GPR7 antag – blocks human GPR7 receptor signaling; P48145; GPR7-expressing cells, fluorescence antagonist assay; inhibition, % at 4.4 µM; 290,000 compounds, 1.1% hits; AID 1861; in the data active = inhibition above about 16%, passing the limit was not always enough;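 also: cells stimulated with the agonist NPW; 0% = agonist with vehicle and 100% = vehicle without agonist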
TAAR1 antag – human TAAR1 antagonism; Q96RJ0; CHO RD-HGA16 TAAR1, Fluo-8 calcium fluorescence, antagonist; inhibition, % at 3 µM; 360,000 compounds, 1.5% hits; AID 624466;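 active = inhibition above a per-plate cutoff, the mean inhibition of test compounds on that plate plus 3 SD, cut at about 49% in these data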;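 also: 0% = DMSO plus EC80 beta-PEA response and 100% = DMSO alone without agonist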
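Test system: CHO RD-HGA16 cells bearing hTAAR1 | Reagent: β-PEA, EC80 | Compound dosing: 3 µM, single point | Schedule: Dye loading 75 min at 37 °C, then 30 min room temperature | Signal: Calcium fluorescence with Fluo-8 | Evaluation: Percent inhibition of PEA-evoked calcium signal, max/basal emission ratio | Control set: DMSO-only wells and EC80 β-PEA-stimulated wells | Repeats: Singlicate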
CHO parental Ca – signal in parental CHO cells, OX1R antagonist counter-screen | 330,000 compounds, 0.63% hits | parental CHO-K1, ATP-induced calcium, Fluo-8 fluorescence | inhibition, % at 5.6 µM;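 active = inhibition above that plate's mean sample inhibition plus 3 SD, cut at about 26% in these data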;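 also: 0% = ATP-challenged DMSO wells and 100% = DMSO wells without ATP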
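test system = CHO parental line | reagent = ATP stimulus | measured by = intracellular calcium via Fluo-8 no-wash fluorescent dye | control set = ATP and no-ATP DMSO wells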
OX1R antag-1 – antagonists of human orexin 1 receptor; O43613; CHO/OX1R cells, Fluo-8 calcium fluorescence, orexin A; inhibition, % at 5 µM; 330,000 compounds, 0.43% hits;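 active = inhibition above its plate's threshold, mean inhibition of all tested compounds on the plate plus 3 SD, cut at about 37% in these data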;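 also: 0% = orexin A challenge wells and 100% = SB-334867-A antagonist wells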
Target sequence (O43613 whole entry, looked up): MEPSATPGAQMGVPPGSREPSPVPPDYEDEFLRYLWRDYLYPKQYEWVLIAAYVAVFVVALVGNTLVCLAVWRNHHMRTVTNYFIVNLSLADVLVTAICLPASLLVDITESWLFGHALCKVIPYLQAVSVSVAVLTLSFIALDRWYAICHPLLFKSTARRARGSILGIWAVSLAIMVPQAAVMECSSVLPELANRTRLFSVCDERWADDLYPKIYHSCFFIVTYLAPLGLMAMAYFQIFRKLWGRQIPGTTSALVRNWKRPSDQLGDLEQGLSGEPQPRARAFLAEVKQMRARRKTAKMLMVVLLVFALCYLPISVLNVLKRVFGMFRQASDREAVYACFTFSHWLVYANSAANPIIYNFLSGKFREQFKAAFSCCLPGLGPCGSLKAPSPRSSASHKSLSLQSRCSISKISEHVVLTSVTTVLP
OX1R antag-2 – OX1R (human) antagonism; O43613; OX1R-expressing cells, FRET antagonist read-out; inhibition, % at 6.6 µM; 330,000 compounds, 1.8% hits; in the data active = inhibition mostly above about 38%, no sharp cut-off; inactive = mostly below about 40%;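 also: 0% = agonist challenge alone and 100% = reference antagonist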
TAAR1 ag – human TAAR1 agonism; AID 624467; Q96RJ0; activation, % at 3 µM; 360,000 compounds, 0.99% hits; CHO RD-HGA16 TAAR1, Fluo-8 calcium fluorescence; vehicle wells 0%, saturating PEA agonist 100%;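 active = activation above the mean activation of all test compounds in the run plus 3 SD, cut at about 38% in these data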
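System: CHO-derived RD-HGA16 cells with stable Gα16 and human TAAR1 / Times: 17-24 h plating, Fluo-8 75 min 37 °C, 30 min RT / Technique: calcium-sensitive Fluo-8 signal, excitation 470-495, emission 515-575 nm / Measure: % activation relative to PEA EC100 response / Benchmarks: DMSO and PEA EC100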
TAAR1 ag confirm – human TAAR1 agonism, confirmed. CHO RD-HGA16 TAAR1, Fluo-8 calcium fluorescence; scaled: DMSO 0%, maximal phenethylamine 100%. shares compounds with TAAR1 ag. activation, % at 3 µM. 2,400 compounds, 82% hits. AID 651783;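 active = activation above a cutoff set at the run's mean compound activation plus 3 SD, cut at about 39% in these data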
Ga16 nonsel ag – counter-screen for TAAR1 agonists: nonselective agonists in parental cells; shares compounds with TAAR1 ag; CHO-Ga16 parental, Fluo-8 calcium fluorescence; normalized to maximal ATP response, DMSO zero; activation, % at 3 µM; AID 651787; 2,400 compounds, 50% hits;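 active = activation above the run cutoff, the mean activation over all tested wells plus 3 SD, cut at about 12% in these data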;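 also: 0% = DMSO wells and 100% = maximal ATP response on the peak over basal ratio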
TAAR1 desens – counter-screen for human TAAR1 agonists: agonists that desensitize TAAR1 | CHO RD-HGA16 hTAAR1, Fluo-8 calcium, beta-PEA response inhibition | inhibition, % at 3 µM | 2,400 compounds, 46% hits | shares compounds with TAAR1 ag | AID 651951;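 active = inhibition above the run cutoff, the mean inhibition of all test compounds plus 3 SD, cut at about 49% in these data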;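 also: beta-PEA stimulus applied at its EC80; loss of beta-PEA calcium signal after compound pretreatment read as receptor desensitization; 0% = DMSO with beta-PEA at EC80 and 100% = DMSO alone without agonist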
Ga16 nonsel ant – nonselective Ga16 antagonist in TAAR1 agonist counter-screen; inhibition, % at 3 µM; shares compounds with TAAR1 ag; CHO-Ga16 ATP-induced calcium, Fluo-8 fluorescence; AID 651952; 2,400 compounds, 39% hits;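 active = inhibition above the plate's mean compound inhibition plus 3 SD, computed per plate, cut at about 22% in these data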;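 also: 0% = EC80 ATP with DMSO and 100% = DMSO wells without ATP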
Active calls of the source: *; / = no result given.

SMILES	GPR7 antag	TAAR1 antag	CHO parental Ca	OX1R antag-1	OX1R antag-2	TAAR1 ag	TAAR1 ag confirm	Ga16 nonsel ag	TAAR1 desens	Ga16 nonsel ant
CCCCc1c(-c2ccccc2Br)ncn1CCc1ccccc1OC	/	83*	/	/	/	70*	73*	7	82*	39*
CC1=CC(C)(C)N2C(=O)C3(SCC(=O)N3c3ccc(F)cc3)c3cc(C)cc1c32 (centres undefined)	11	34	12	-11	7	54*	39*	25*	27	28*
S=c1[nH]nc(CCc2ccc(Cl)cc2)o1	2	6	0	-3	13	10	/	/	/	/
CN1CCN(S(=O)(=O)c2ccc(NN)nc2)CC1	/	-15	-17	-19	3	0	/	/	/	/
CCOc1ccc(NC(=O)COC(=O)C2(C)CC2(Cl)Cl)c([N+](=O)[O-])c1 (centres undefined)	-14	17	-26	-43	19	10	/	/	/	/
CCn1c(=O)c(C(=O)Nc2ncccc2C)c(O)c2ccccc21	-4	13	-6	-17	26	59*	25	12*	-9	5
O=C(CCNS(=O)(=O)c1ccccc1C(F)(F)F)NNC(=O)c1csc(N2CCOCC2)n1	/	-10	3	-16	11	1	/	/	/	/
Cn1c(CN2CCCCC2)nc2cc(NS(=O)(=O)c3ccc(Cl)cc3)ccc21	2	9	-12	13	8	70*	77*	41*	39	23*
O=c1cc(N2CCc3ccccc3C2)[nH]c(=O)n1-c1ccccc1Cl	-6	27	-10	-21	-6	79*	62*	4	2	12
CCOc1ccc(-c2cc(N)n(S(=O)(=O)c3ccc(OC)c(OC)c3)n2)cc1	1	6	-10	-23	23	-3	/	/	/	/
O=C1C(Oc2ccccc2)C(c2cccs2)N1Cc1ccc2c(c1)OCO2 (centres undefined)	-11	36	24	43	11	14	/	/	/	/
COc1ccc2oc(C(=O)OCC(=O)NCc3ccccc3OC)c(C)c2c1	/	91*	56*	-4	11	70*	23	5	52*	15
c1ccc(CCNC2=NCCCS2)cc1	-6	6	1	-8	14	0	/	/	/	/
CCOc1ccccc1N1CCN(Cc2cn[nH]c2-c2ccc(F)cc2)CC1	-17	-29	-31	-42	7	95*	83*	41*	22	12
Cc1ccc2c(c1)c(C1=c3ccccc3=NC1=O)c(O)n2C	10	25	8	-7	22	63*	39*	16*	31	25*
Cc1ccc(S(=O)(=O)Cc2ccc(C(=O)N3CCc4ccccc4C3)o2)cc1	5	64*	-8	-26	9	69*	48*	5	11	16
COc1ccc(C(=O)C[n+]2cccc3cc(OC)ccc32)cc1	-3	18	3	-7	14	1	/	/	/	/
C=CCN(C(=O)c1csnn1)C(C(=O)NCc1ccccc1)c1cccs1 (centres undefined)	-14	1	-17	-18	22	0	/	/	/	/
COc1ccc(NC(=O)Nc2ccc3c(c2)N(C)C(=O)CS3)cc1OC	-1	17	11	-6	21	2	/	/	/	/
O=C(Nc1ccc(N2CCOCC2)cc1)Nc1ccc(Cl)c(Cl)c1	-7	90*	51*	45*	19	65*	40*	30*	89*	62*
O=C(ONC(=O)C1C2C=CC(C2)C1C(=O)NOC(=O)c1ccccc1)c1ccccc1 (centres undefined)	/	14	/	/	/	1	/	/	/	/
COCCCNC(=O)C[C@@H]1C[C@@]2(C(=O)OC)CCCCC=C2N(Cc2ccc3c(c2)OCO3)C1=O	/	14	/	/	/	5	/	/	/	/
COc1ccccc1N1CCN(C(=O)c2ccc(CS(=O)(=O)c3ccccc3OC)o2)CC1	-8	38	-9	-15	9	59*	59*	21*	55*	34*
C=CCNc1ncnc2c1cnn2-c1ccc(OC)cc1	8	-2	-6	-4	12	6	/	/	/	/
O=C(CCCN=C1NS(=O)(=O)c2ccccc21)OCC(=O)c1ccc(F)cc1	/	31	4	12	10	67*	86*	33*	33	30*
SMILES	GPR7 antag	TAAR1 antag	CHO parental Ca	OX1R antag-1	OX1R antag-2	TAAR1 ag	TAAR1 ag confirm	Ga16 nonsel ag	TAAR1 desens	Ga16 nonsel ant
O=C1CC(O)(C(F)(F)F)Oc2c1ccc1ccccc21 (centres undefined)	3	46	6	-4	35	76*	75*	70*	46	39*
O=C(O)/C=C/C(=O)NCCc1cccc(Cl)c1	-8	76*	-8	-5	9	69*	93*	8	96*	6
O=C(Nc1cccc(O)c1)c1cccc(S(=O)(=O)Nc2cccc(O)c2)c1	-16	3	-9	-18	4	1	/	/	/	/
O=C(Cn1sc2ccccc2c1=O)Nc1ccc(Cl)cc1	/	46	/	/	/	55*	55*	30*	23	29*
O=C(c1cccnc1)c1ncc(C(F)(F)F)cc1Cl	-18	-11	0	-14	-1	-1	/	/	/	/
COCc1[nH]nc2c1C(c1ccc(Br)cc1)N(c1ccc(OC)cc1)C2=O (centres undefined)	/	-18	/	/	/	7	/	/	/	/
CCOCCOc1cccc(C(=O)NC(c2ccccc2)c2ccccc2)c1	-4	/	-6	-22	-5	/	/	8	/	12
CC(C)Oc1ccccc1/C=N/NC(=O)C1CCCC1	-17	-13	/	/	/	0	/	/	/	/
O=C(Nc1ccc([N+](=O)[O-])cc1)c1ccccc1	0	4	3	7	15	4	/	/	/	/
O=C(Cn1cnc([N+](=O)[O-])n1)N/N=C/c1ccccc1O	7	4	-11	-8	49	53*	69*	5	24	-1
Cc1nn(-c2ccccc2)c(C)c1/C=N/n1c(-c2ccncc2)n[nH]c1=S	-13	-6	-18	-24	17	47*	93*	18*	24	-5
O=C(O)c1ccc(-c2noc(-c3ccccc3C(F)(F)F)n2)cc1	/	14	10	11	-6	82*	28	20*	19	24*
